Sampled rows, rich in hits. Any-hit rate of the full collection: about 2.3%.
TRPC4 inh – inhibitors of mouse TRPC4 channel, primary screen, Fluo4 calcium, HEK293 TRPC4beta/mu-opioid cells | Short transient receptor potential channel 4 (Mus musculus), Q9QUQ5 | DAMGO-evoked Fluo4 calcium flux; hits give low values | B-score at 10 µM | actives 0.39% (n = 300,000) | AID 2247, 2010;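 active = B-score over 3 SD under the library average, no early fluorescence shift, positive overall ratio signal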
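Assay system: HEK293 cells with stable TRPC4beta plus mu-opioid receptor expression; Probe or stimulus: DAMGO in two steps, submaximal then maximal; Dosing: single-point compound dosing; Measured by: Fluo4 calcium-dye fluorescence, kinetic read; Read-out basis: B score from integrated Fluo4 fluorescence ratio.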
TRPC4 PAM – positive allosteric modulators of TRPC4, primary screen, cell-based, mouse TRPC4beta, HEK293 mu-opioid, Fluo-4 calcium. DAMGO EC20, Fluo-4 Ca2+ flux; hits give high values. B-score at 10 µM. actives 0.42% (n = 310,000). AID 2227, 2009;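 active = B-score of calcium response area above 5 SD of library B-scores, with initial fluorescence ratio within 5 SD of library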;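 note: B-score of integrated fluorescence ratio over time as area under calcium response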
TRPC4 agonist – activators of mouse TRPC4 channel, primary screen, Fluo4 calcium, HEK293 TRPC4beta/mu-opioid cells | Fluo4 calcium fluorescence; hits give high values | B-score at 10 µM | actives 0.49% (n = 310,000) | AID 2237, 2010;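 active = B-score above 5 SD of library B-scores, and initial fluorescence ratio not above library mean plus 5 SD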;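 note: positive B-score marks a calcium rise read as TRPC4 activation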
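system = HEK293 cells stably co-expressing mouse TRPC4beta and mu-opioid receptor | schedule = Fluo4 dye loading 45 min at room temperature, 110 s recording | measure = B-scored integrated calcium fluorescence ratio | signal = Fluo4 calcium-sensitive dye fluorescence, kinetic, 1 Hz baseline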
TRPC6 inh – mouse TRPC6 channel inhibitors, primary screen, cell-based, HEK293, membrane potential dye; Short transient receptor potential channel 6 (Mus musculus), Q61143; ACh-evoked depolarization; hits give low values; B-score at 10 µM; actives 1.1% (n = 310,000);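 active = B-score under library mean minus 3 SD, initial fluorescence not abnormally high, positive integrated signal ratio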;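 note: B-score derived from integrated fluorescence ratio over the kinetic read; more negative B-score means stronger inhibition of depolarization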
Target sequence (Q61143 whole entry, looked up): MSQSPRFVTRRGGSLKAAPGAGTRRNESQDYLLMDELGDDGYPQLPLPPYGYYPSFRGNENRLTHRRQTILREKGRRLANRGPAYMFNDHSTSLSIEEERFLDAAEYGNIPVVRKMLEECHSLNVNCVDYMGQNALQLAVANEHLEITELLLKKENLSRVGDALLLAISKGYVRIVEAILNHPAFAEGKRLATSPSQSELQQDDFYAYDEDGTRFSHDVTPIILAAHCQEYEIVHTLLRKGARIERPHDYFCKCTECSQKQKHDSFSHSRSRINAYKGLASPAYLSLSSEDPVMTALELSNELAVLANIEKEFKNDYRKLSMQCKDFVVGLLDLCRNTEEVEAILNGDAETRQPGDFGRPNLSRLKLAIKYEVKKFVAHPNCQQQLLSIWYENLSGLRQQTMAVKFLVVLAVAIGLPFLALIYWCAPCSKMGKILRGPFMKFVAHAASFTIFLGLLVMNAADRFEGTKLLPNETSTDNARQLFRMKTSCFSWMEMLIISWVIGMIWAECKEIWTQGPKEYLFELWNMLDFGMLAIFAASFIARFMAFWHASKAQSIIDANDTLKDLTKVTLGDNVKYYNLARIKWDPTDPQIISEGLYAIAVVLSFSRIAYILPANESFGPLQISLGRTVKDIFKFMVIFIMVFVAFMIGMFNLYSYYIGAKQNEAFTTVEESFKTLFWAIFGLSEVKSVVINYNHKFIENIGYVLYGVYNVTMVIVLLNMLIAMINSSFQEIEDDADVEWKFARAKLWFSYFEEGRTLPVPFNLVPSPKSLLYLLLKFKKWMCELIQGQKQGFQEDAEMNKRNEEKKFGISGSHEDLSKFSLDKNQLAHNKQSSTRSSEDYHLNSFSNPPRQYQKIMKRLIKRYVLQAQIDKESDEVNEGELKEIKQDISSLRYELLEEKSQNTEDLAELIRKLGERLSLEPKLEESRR
TRPC6 activator – mouse TRPC6 channel activators, primary screen, cell-based, HEK293, membrane potential dye | Short transient receptor potential channel 6 (Mus musculus), Q61143 | HEK293-TRPC6 membrane potential dye fluorescence; hits give high values | B-score at 10 µM | actives 0.13% (n = 310,000);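 active = B-score of the integrated fluorescence ratio above library mean plus 3 SD, and starting fluorescence ratio within library mean plus 5 SD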;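 note: higher score means more depolarization so channel activation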
HEK293 TRPC6 ctr – parental HEK293 membrane potential modulation, confirmation, counter-screen for TRPC6 modulator project, cell-based; shares compounds with TRPC6 inh; membrane potential dye fluorescence; membrane potential signal change, % at 10 µM; actives 51% (n = 2,400);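 active = membrane potential signal moves up or down beyond 5 SD from buffer-only wells, on both duplicate plates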
HEK293 MPD ctr 2 – second counter-screen for TRPC6 modulators: effect in parental HEK293 cells; AID 488926; inhibition, % at 10 µM; membrane potential dye fluorescence; after compound, maximal acetylcholine stimulation; shares compounds with TRPC6 inh; actives 14% (n = 2,400);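 active = membrane potential signal drops by more than 5 SD from the mean control signal, in both duplicate plates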;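 note: plate controls were acetylcholine ECmax control wells for no effect and buffer only wells for full effect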
TRPC4 ctr mod – TRPC4 modulation by TRPC6 hit compounds, confirmation, selectivity assay for TRPC6 modulator project, cell-based, HEK293 TRPC4/mu-opioid, membrane potential dye, mouse; percent change from control (negative = decrease, positive = increase), % at 10 µM; membrane potential fluorescence; AID 488927, 2010; actives 69% (n = 2,400); shares compounds with TRPC6 inh;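 active = membrane potential signal moved up or down beyond 5 SD of buffer control wells, in both duplicate plates, actives on both sides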;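 note: plate controls were assay buffer wells for no effect and DAMGO maximal-effect wells for full effect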
TRPC4 ctr inh 2 – second check of whether TRPC6 modulators also affect mouse TRPC4. actives 55% (n = 2,400). HEK293 TRPC4/mu-opioid, membrane potential dye fluorescence; stimulated with maximal-effect DAMGO. AID 488928. inhibition, % at 10 µM. shares compounds with TRPC6 inh;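 active = drop in membrane potential signal beyond 5 SD of the control wells in both duplicate plates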;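 note: TRPC4 counter screen for TRPC6 hits run under conditions tuned for TRPC6 not TRPC4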
TRPC6 inh conf – mouse TRPC6 channel inhibitors, confirmation, HEK293 cells, membrane potential dye, duplicate; shares compounds with TRPC6 inh; ACh-evoked depolarization; inhibition, % at 10 µM; actives 43% (n = 3,300); AID 488960, 2010;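 active = fluorescence ratio falls more than 5 SD below the full-stimulation control mean, in both duplicate runs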;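 note: integrated fluorescence ratio of peak minus minimum over baseline after agonist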
TRPC6 act confirm – mouse TRPC6 channel activators, confirmation, HEK293 cells, membrane potential dye, duplicate; HEK293-TRPC6 membrane potential dye fluorescence, FDSS; activation, % at 10 µM; shares compounds with TRPC6 inh; actives 11% (n = 2,800);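 active = ratio signal rise beyond 5 SD above unstimulated control wells' mean, seen in both duplicate runs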;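 note: plate controls were buffer EC0 wells for no effect and acetylcholine ECmax response for full effect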
* = called active by the depositor; i = inactive; . = no result shown; + = active, no number.

SMILES	TRPC4 inh	TRPC4 PAM	TRPC4 agonist	TRPC6 inh	TRPC6 activator	HEK293 TRPC6 ctr	HEK293 MPD ctr 2	TRPC4 ctr mod	TRPC4 ctr inh 2	TRPC6 inh conf	TRPC6 act confirm
COc1ccc(/C=N/n2c(C)nc3ccccc3c2=O)cc1OC	i	i	i	-6.3*	i	i	i	i	i	i	i
Cc1ccccc1C(=O)N1CCN(c2ccc([N+](=O)[O-])c(N3CCOCC3)c2)CC1	i	i	i	-5.4*	i	i	i	i	i	i	i
COc1ccc(OC)c(NC(=O)NNC(=O)COc2ccc([N+](=O)[O-])cc2)c1	i	i	i	i	i	.	.	.	.	.	.
CCN(CC)CCNc1ccnc2cc(Cl)ccc12	i	i	i	-12*	i	-333%*	70%*	-50%*	71%*	73%*	i
c1ccc(Cn2c3ccccc3c3nnc(SCCN4CCCCC4)nc32)cc1	i	i	i	i	i	.	.	.	.	.	.
COc1cccc(OCC(O)CN2CCN(CCN3C(=O)c4cccc5cccc(c45)C3=O)CC2)c1 (configuration not stated)	i	i	i	-5.8*	i	i	i	i	71%*	54%*	i
O=C(Nc1ccc(Br)cc1)c1cccc(-n2cnnn2)c1	i	i	i	i	i	.	.	.	.	.	.
COc1ccc(CCn2c(=N)c(C(=O)N3CCN(C)CC3)cc3c(=O)n4ccccc4nc32)cc1	i	i	i	-7.2*	i	-274%*	84%*	-50%*	62%*	68%*	i
CN1CCc2c(sc3c2c(=O)n(-c2ccc(Cl)cc2)c2nncn32)C1	i	i	i	-5.1*	i	-106%*	i	-21%*	i	i	i
Cc1cc(N2CCOCC2)ccc1/C=C\[N+](=O)[O-]	i	i	i	i	15*	260%*	i	32%*	i	i	79%*
COC(=O)C1CC(=O)N(Cc2ccccc2)C1 (configuration not stated)	i	i	i	i	i	.	.	.	.	.	.
O=[N+]([O-])c1cccc(-c2nnc(-c3ccccc3)o2)c1	i	i	i	i	i	.	.	.	.	.	.
CCCCCCCCCCOC(=O)C[N+](C)(C)C/C=C(/C)Cl	i	i	i	-5.3*	i	134%*	i	30%*	42%*	64%*	.
COC(=O)/C=C1/SC(=NC(=O)c2ccc(Cl)cc2)NC1=O	i	i	i	i	14*	134%*	i	20%*	i	i	56%*
CCCCn1c(NCc2ccccc2O)nc2ccccc21	i	i	i	i	i	.	.	.	.	.	.
CC(C)(C)c1ccc(C(=O)OCCN2CCCCC2)cc1	i	i	i	i	13*	128%*	i	26%*	56%*	i	66%*
CCOC(=O)c1c(NC(=O)COC(=O)CCOc2ccc(C)cc2)sc(C(=O)N(C)C)c1C	i	i	i	i	14*	480%*	i	44%*	66%*	i	i
CCOc1ccc(CCNC(=O)COC(=O)c2ccc(S(=O)(=O)N3CCCC3)cc2)cc1OCC	i	i	i	i	i	.	.	.	.	.	.
Cc1c(O)c(CN2CCCCC2)cc2c3c(c(=O)oc12)CCC3	i	i	i	-10*	i	-243%*	i	-39%*	i	44%*	i
O=C(Nc1nc2ccccc2[nH]1)c1cccs1	i	i	i	i	i	.	.	.	.	.	.
COc1ccc(O)c(/C=N/Nc2nc3ccccc3[nH]2)c1	i	i	i	-5*	i	i	i	i	i	i	i
CCCn1c2ccc(F)cc2c2nnc(SCCN3CCCCC3)nc21	i	i	i	i	i	.	.	.	.	.	.
COc1ccc2c(n1)Sc1nc3ccccc3nc1N2	i	i	i	i	19*	210%*	i	106%*	i	i	i
COc1ccc(C2C(C#N)=C(N)N(c3sc4c(c3C#N)CCCC4)C3=C2C(=O)CC(C)(C)C3)cc1OC (configuration not stated)	i	i	i	i	i	.	.	.	.	.	.
COCCN(C(=O)c1ccccc1F)c1nc(-c2ccc(OC)cc2)cs1	i	i	i	i	i	.	.	.	.	.	.
CCN(CC)c1ccc(S(=O)(=O)N(CC)CC)cc1NC(=O)C1CCCC1	i	i	i	-14*	21*	182%*	i	34%*	36%*	116%*	162%*
N#Cc1cc2sc3nnc(-c4ccncc4)n3c2cc1C#N	i	i	i	-8.2*	i	-368%*	86%*	-68%*	82%*	47%*	i
Cc1cc(C)nc(/N=C(\N)Nc2ccc(C)c([N+](=O)[O-])c2)n1	i	i	i	-5.4*	i	i	i	-19%*	36%*	i	i
O=c1[nH]c(-c2ccccn2)nc2sc(-c3ccccc3)cc12	i	i	i	i	i	.	.	.	.	.	.
CN1CCN(C(=O)/C=C/c2c(F)cccc2Cl)CC1	i	i	i	i	i	.	.	.	.	.	.
